Reference: PMC11522000 (Nature Microbiology, 2024)
Several values for one entry are separate records, joined by “and”; a condition that tells them apart may be missing. Identical values can stand only once.

Key:
[1] = In vivo pharmacokinetic analysis; parameters: species or system rat; details: portal vein cannulated rats, oral
[2] = system: MDR-transfected MDCK cells; assay: MDCK MDR1 permeability and efflux; format: in vitro ADME; details: MDCK MDR1, basolateral to apical
[3] = system: C. parvum; assay: Washout assay, nanoluciferase-expressing C. parvum; format: cell-based, Cryptosporidium parvum; details: exposure 2–6 h post infection
Outline: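 HCT-8 cells were grown to ~90% confluence, then infected with 400 nanoluciferase-expressing oocysts per well. Before infection, oocysts were primed for excystation with 10 mM HCl in water (10 min, 37 °C), then 2 mM sodium taurocholate in DPBS with Ca/Mg (10 min, 16 °C). Luminescence was read over time. RLU taken soon after infection served as day 0 and was used to normalize each timepoint.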

[4] = Stability in intestinal S9 fraction; format: in vitro ADME; details: dog
Outline: (§1)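 Test compound added to intestinal S9 fraction of each species to start the reaction. Incubated in a shaking water bath at 37 °C, with samples taken at sequential timepoints. Samples quenched with ice-cold acetonitrile and analysed by LC-MS/MS. Half-life calculated from the rate of parent compound depletion.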

[5] = Neonatal calf pharmacokinetics; format: in vivo; details: bovine, plasma, po, 10 mg/kg
Outline: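 Calves were dosed orally at 10 mg/kg birth weight every 12 h, at least 2 h after feeding. On day 1, blood was drawn before dosing and at several timepoints up to 12 h.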

[6] = system: liver and duodenum; assay: In vivo rat Comet assay; details: up to 2000 mg/kg/day
Outline: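 Liver and duodenum were sampled near Tmax after the second dose for the Comet assay.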

[7] = system: C. parvum; assay: Neonatal calf efficacy study; format: in vivo, neonatal calves
Outline: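 Infected neonatal calves received test compound orally by dosing syringe every 12 h for 7 days at 10 mg/kg birth weight, at least 2 h after feeding. Controls were vehicle-treated calves. The negative-control calf was sham-challenged so staff stayed blinded during dosing, clinical scoring of faecal consistency and faecal qPCR for oocysts.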

[8] = system: human PXR; assay: PXR reporter gene assay; format: in vitro ADME
Outline: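 CYP3A4 transactivation was measured in the human hepatoma line DPX-2, which overexpresses human PXR and carries a CYP3A4 promoter-luciferase reporter.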

[9] = target: ATM (Homo sapiens, UniProt Q13315); assay: Kinase assay panel; format: biochemical
ATM, sequence (Q13315 whole entry): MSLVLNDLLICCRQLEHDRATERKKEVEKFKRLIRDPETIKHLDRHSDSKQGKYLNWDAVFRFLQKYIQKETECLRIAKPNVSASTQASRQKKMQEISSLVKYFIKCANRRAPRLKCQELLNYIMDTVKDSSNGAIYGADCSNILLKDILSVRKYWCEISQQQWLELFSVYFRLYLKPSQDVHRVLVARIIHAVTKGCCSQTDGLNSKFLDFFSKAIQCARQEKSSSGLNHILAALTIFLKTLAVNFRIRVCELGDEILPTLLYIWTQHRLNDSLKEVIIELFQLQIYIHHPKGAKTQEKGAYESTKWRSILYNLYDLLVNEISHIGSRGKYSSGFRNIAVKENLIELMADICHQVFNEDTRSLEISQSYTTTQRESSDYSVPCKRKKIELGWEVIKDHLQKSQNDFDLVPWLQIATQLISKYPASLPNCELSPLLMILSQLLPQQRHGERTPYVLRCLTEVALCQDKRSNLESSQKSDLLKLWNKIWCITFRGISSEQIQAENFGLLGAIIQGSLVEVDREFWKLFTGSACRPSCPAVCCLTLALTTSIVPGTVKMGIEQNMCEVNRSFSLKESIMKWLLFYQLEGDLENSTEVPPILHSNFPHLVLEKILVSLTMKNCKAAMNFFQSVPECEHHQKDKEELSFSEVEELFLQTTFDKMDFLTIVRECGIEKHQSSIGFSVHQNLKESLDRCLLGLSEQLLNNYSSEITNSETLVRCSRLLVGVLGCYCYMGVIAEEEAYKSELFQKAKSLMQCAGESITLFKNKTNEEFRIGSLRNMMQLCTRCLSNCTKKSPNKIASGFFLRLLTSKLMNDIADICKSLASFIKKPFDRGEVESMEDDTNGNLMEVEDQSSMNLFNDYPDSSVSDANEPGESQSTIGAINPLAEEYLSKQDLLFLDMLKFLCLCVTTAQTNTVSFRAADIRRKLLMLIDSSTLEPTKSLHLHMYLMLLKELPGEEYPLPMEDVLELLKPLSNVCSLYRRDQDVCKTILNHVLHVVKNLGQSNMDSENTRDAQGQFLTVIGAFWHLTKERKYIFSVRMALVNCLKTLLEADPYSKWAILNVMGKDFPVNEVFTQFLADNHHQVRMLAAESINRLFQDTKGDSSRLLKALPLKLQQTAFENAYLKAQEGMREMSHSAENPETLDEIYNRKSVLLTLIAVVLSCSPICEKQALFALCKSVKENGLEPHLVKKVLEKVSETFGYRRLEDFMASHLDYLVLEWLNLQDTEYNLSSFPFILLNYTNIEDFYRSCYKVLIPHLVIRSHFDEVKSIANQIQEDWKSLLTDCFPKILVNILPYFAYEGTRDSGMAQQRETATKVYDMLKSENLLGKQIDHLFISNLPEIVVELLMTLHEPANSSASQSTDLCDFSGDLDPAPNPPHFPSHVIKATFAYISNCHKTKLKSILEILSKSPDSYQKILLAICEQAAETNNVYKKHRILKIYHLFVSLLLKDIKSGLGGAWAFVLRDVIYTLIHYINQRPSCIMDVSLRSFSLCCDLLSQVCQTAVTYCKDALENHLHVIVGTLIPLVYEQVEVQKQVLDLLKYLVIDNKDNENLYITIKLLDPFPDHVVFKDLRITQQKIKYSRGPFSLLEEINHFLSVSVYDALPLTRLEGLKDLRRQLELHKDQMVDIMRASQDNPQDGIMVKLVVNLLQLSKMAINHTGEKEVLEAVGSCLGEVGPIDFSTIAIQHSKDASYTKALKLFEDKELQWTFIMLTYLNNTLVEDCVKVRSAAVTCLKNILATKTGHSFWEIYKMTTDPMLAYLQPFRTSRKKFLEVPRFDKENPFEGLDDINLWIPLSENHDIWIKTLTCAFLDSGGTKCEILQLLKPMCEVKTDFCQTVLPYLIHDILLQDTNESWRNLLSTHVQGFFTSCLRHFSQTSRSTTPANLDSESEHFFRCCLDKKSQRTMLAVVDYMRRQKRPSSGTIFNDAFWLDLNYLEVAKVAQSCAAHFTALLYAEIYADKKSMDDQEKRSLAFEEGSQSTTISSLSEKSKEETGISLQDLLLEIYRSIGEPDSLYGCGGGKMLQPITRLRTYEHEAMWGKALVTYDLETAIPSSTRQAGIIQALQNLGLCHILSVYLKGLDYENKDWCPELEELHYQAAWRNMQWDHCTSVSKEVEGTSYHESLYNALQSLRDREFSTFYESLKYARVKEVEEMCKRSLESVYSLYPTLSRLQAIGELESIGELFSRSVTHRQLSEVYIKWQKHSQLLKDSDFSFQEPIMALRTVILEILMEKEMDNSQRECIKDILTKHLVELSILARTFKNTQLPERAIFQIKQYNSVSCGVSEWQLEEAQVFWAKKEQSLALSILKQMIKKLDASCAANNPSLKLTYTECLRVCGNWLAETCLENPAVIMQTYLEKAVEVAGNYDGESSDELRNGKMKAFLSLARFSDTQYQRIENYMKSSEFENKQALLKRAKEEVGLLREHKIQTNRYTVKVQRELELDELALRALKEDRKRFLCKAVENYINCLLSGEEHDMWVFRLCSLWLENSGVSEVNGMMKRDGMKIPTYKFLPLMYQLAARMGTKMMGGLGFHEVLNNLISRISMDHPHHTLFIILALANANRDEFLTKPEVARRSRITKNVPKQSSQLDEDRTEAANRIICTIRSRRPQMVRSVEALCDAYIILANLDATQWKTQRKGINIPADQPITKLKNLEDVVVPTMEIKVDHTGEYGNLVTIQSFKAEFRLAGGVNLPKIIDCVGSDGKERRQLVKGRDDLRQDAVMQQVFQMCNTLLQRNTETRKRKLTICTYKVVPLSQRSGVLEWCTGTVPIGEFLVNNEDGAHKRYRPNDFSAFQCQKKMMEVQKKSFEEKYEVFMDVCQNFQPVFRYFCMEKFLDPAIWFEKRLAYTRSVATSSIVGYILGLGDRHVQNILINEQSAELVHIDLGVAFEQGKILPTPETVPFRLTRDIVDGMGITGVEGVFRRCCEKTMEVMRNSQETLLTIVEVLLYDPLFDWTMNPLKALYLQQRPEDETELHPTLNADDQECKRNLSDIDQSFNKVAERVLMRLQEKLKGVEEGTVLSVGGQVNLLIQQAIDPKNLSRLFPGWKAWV

[10] = Stability in intestinal S9 fraction; format: in vitro ADME; details: rat
Outline: as §1

[11] = Lipophilicity; format: physicochemical
[12] = In vivo pharmacokinetics, all tested preclinical species; details: male, mouse, rat, dog, plasma, po
Outline: (§2)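 Animals were male C57BL/6 mice (8–10 weeks), Wistar rats (8–10 weeks) and beagle dogs (12–14 weeks). Each received oral and i.v. doses, with plasma sampling for PK parameters.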

[13] = Stability in intestinal S9 fraction; format: in vitro ADME, calf; details: bovine
Outline: as §1

[14] = Liver microsomes metabolic stability; format: in vitro ADME; details: mouse
Outline: (§3)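 Test compound was incubated with liver microsomes or hepatocytes of each species, and parent depletion was quantified by LC-MS/MS. From this, in vitro half-life and intrinsic clearance were derived, along with predicted metabolic clearance and hepatic extraction ratio.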

[15] = Plasma stability; format: in vitro ADME; details: dog
Outline: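 Test compound was added to plasma and incubated at 37 °C in a shaking water bath, with samples taken at sequential timepoints. Samples were quenched with ice-cold acetonitrile and analysed by LC-MS/MS, and half-life was calculated from the depletion rate.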

[16] = system: C. parvum; assay: DNA synthesis; format: cell-based, Cryptosporidium parvum; details: compound at 3 h post infection, EdU at 9 h
Outline: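 HCT-8 cells were seeded at 5,000–25,000 per well on fibronectin-coated glass-bottom plates to reach 90–100% confluence, then infected with triggered oocysts. After 3 h at 37 °C, test compound or controls were added (DMSO neutral, cladosporin active) and incubation continued to about 9 h post infection. EdU was detected, vacuoles stained with VVL and nuclei with Hoechst, and wells imaged with a 40x objective.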

[17] = Stability in intestinal S9 fraction; format: in vitro ADME; details: human
Outline: as §1

[18] = system: CpPI(4)K::Y705A:Y907A; assay: PI; format: biochemical, C. parvum
Outline: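 Enzyme was pre-incubated with compound for 5 min at room temperature. The reaction was started with substrate mix at twice final strength (PI, ATP, Tris-HCl pH 7.5, DTT, 0.05% Triton X-100, MnCl2) and run 50 min at room temperature. ADP was measured by ADP-Glo luminescence. IC50s came from in-plate duplicate 10-point 3-fold dilutions, with DMSO and reference-inhibitor controls. The C. parvum enzymes (wild type and mutants) were full-length proteins expressed from baculovirus in Sf21 cells.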

[19] = target: hCav1.2 (Homo sapiens, UniProt Q13936); assay: Patch clamp Cav1.2 Quattro; format: cell-based
Outline: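 Each channel was stably expressed in HEK293 cells and tested by patch clamp with a 7-point concentration-response.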

[20] = In vivo pharmacokinetic analysis; details: male, Beagle, dog, plasma
Outline: as §2

[21] = system: C. parvum; assay: Mouse efficacy study; format: in vivo, C57BL/6 IFN-γ-knockout mice; details: for log reduction in oocyst shedding / log reduction in faecal oocyst shedding: IFN-γ KO mouse, 5 days; for log reduction in faecal oocyst shedding: 10 mg kg^−1 oral
[22] = system: TK6 cells; assay: In vitro micronucleus test in TK6 cells; format: cell-based
[23] = Hepatocytes metabolic stability; format: in vitro ADME; details: rat
Outline: as §3

[24] = Plasma protein binding; format: in vitro ADME; details: rat

## CNC(=O)c1ccc(-c2cnn3ccc(C(=O)N(C)c4ccc(Cl)c(C(=O)OC)c4)cc23)cc1 [EDI048, methyl 2-chloro-5-(N-methyl-3-(4-(methylcarbamoyl)phenyl)pyrazolo[1,5-a]pyridine-5-carboxamido)benzoate]
[1]
  portal vein concentration relative to systemic levels: ~ 40 fold
[2]
  Permeability B–A: 7.92 / 12.9 / 1.62 ×10^−6 cm s^−1
[3]
  washout: effect of 4 h exposure on parasite growth: does not affect parasite growth
[4]
  half-life: > 4 h
[5]; infected calves with diarrhea
  Tmax: 12 h
[5]; uninfected healthy calves
  Tmax: 2 h
[6]
  In vivo rat Comet assay: Negative^e
[7]; 10 mg kg^−1 every 12 h, 7 days
  tolerability in calves: tolerated the full 7 day course of EDI048 treatment without compound-related abnormalities
[7]; P < 0.0001
  faecal consistency vs vehicle-treated calves: improved faecal consistency
[7]; P = 0.0062
  faecal oocyst shedding vs vehicle-treated calves: shed significantly fewer oocysts
[7]; calf model
  emergence of resistance during treatment: resistance did not emerge
[7]; post treatment
  time to signs of resolution of diarrhea: ≤ 48 h
[7]; up to 7 days
  recrudescence after cessation of treatment: No recrudescence of infection
[8]
  induction of human pregnane X receptor: did not induce human pregnane X receptor
[9]
  IC50: 445 nM
  selectivity ATM over CpPI(4)K inhibition: > 100 fold
[10]
  half-life: > 4 h
[11]
  logD: 2.7
  logP: 3.65
[12]
  bioavailability: 0.4 to 5.6%
[13]
  half-life: 2.92 h
[14]
  Microsomal ER: 93%
[14]; liver microsomes
  microsomal CLint: > 700 µL/min/mg
[15]
  Plasma T1/2: > 2 h
[15]; Plasma T1/2, dog plasma
  half-life: > 4 h
[16]
  DNA synthesis (EdU incorporation): does not affect DNA synthesis
[17]
  half-life: 3.92 h
[18]
  loss of potency against CpPI(4)K::Y705A:Y907A mutant compared with wild-type: 35–200 ×
[19]
  IC50: > 50000 nM
[20]; iv, 0.1 mg/kg
  AUC: 0.0779 µM·h
  Vd: 1.54 L/kg
  clearance: 45.7 mL/min/kg
  half-life: 0.56 h
[20]; po, 0.3 mg/kg
  AUC: 0.0118 µM·h
  Cmax: 5.2 nM
  Tmax: 0.75 h
  bioavailability: 5.6%
[21]; 1 mg kg^−1 oral once daily
  log reduction in oocyst shedding: 0.3 log
[21]; 3 mg kg^−1 oral once daily
  log reduction in oocyst shedding: 1.1 log
[21]
  log reduction in faecal oocyst shedding: > 3 log and 3.1 log

## CN(C(=O)c1ccn2ncc(-c3ccc(C(N)=O)cc3)c2c1)c1ccc(C#N)cn1 [KDU731, 3–(4-carbamoylphenyl)-N-(5-cyanopyridin-2-yl)-N-methylpyrazolo [1,5-a]pyridine-5-carboxamide, reference compound]
[22]
  In vitro TK6 Micronucleus (MN) test: Negative
[23]
  Hepatocytes ER: 36%
[23]; hepatocytes
  hepatocyte CLint: 6.9 µL/min/1e6 cells
[24]
  % Plasma protein binding: 87.7%
[14]
  Microsomal ER: 48%
  microsomal CLint: 50 µL/min/mg
[18]
  loss of potency against CpPI(4)K::Y705A:Y907A mutant compared with wild-type: 35–200 ×
[21]
  log reduction in faecal oocyst shedding: ~ 3 log
[21]; i.v. 1 mg kg^−1, exposure similar to oral
  effect of intravenous injection on parasite load: negligible effects on the parasite load
